Results from ChEMBL document CHEMBL3244193, “Design of species- or isozyme-specific enzyme inhibitors. 3. Species and isozymic differences between mammalian and bacterial adenylate kinases in substituent tolerance in an enzyme-substrate complex” (J Med Chem, 1979).

Legend:
[1] = Noncompetitive inhibition of Escherichia coli adenylate kinase by Lineweaver-Burk plot analysis; conditions: read-out: I50
Summary of the method: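 E. coli B AK partially purified by ammonium sulfate fractionation and DEAE-cellulose chromatography; the single AK-active protein had pI 4.9. ATP KM was 0.06 mM with AMP at 0.13–0.29 mM in the coupled NADH assay (A340, 23 °C, pH 7.6 Tris).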

[2] = biological target: Adenylate kinase 2, mitochondrial (Rattus norvegicus, UniProt P29410); assay: Competitive inhibition of Sprague-Dawley rat liver adenylate kinase 2 by Lineweaver-Burk plot analysis
Summary of the method: (§1)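 Inhibition constants from the coupled NADH assay (A340, 23 °C, 0.25 mM AMP, pH 7.6). Two inhibitor levels were each run against five or more ATP levels: 0.1-0.8 mM for AK II/III, 0.15-1.1 mM for muscle AK. Ki applies to ATP-competitive inhibition and I50 to noncompetitive inhibition.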

[3] = biological target: GTP:AMP phosphotransferase AK3, mitochondrial (Rattus norvegicus, UniProt P29411); assay: Competitive inhibition of Sprague-Dawley rat liver adenylate kinase 3 by Lineweaver-Burk plot analysis; summary of the method: as §1
Chain of GTP:AMP phosphotransferase AK3, mitochondrial (P29411 whole entry): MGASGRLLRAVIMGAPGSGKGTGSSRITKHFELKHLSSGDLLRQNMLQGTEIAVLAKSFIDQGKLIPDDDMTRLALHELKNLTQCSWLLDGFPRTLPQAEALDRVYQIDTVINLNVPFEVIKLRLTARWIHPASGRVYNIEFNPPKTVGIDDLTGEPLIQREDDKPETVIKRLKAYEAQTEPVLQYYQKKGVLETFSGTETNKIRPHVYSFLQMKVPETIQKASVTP

[4] = biological target: T1, Adenylate kinase isoenzyme 1 (Rattus norvegicus, UniProt P39069); assay: Noncompetitive inhibition of Sprague-Dawley rat muscle adenylate kinase by Lineweaver-Burk plot analysis; conditions: read-out: I50
T1 sequence (P39069 whole entry): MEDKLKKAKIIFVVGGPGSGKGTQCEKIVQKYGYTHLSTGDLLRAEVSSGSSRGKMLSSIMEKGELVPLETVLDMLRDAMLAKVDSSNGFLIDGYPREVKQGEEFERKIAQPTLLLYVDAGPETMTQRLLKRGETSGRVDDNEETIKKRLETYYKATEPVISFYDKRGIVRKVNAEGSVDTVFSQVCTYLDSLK
Summary of the method: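 Enzyme source: rat skeletal muscle homogenized in KHPO4/glucose/EDTA/dithioerythritol/glycerol buffer and spun 1 h at 90000g, 2 °C. Electrofocused at pH 6-8; the AK zone (pI 6.4) was dialyzed as for the liver isozymes and held at 4 °C.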

IC50 [1]	Ki [2]	Ki [3]	IC50 [4]	SMILES
5900 µM	80 µM	50 µM	–	CCSc1nc2c(N)ncnc2n1[C@@H]1O[C@H](COP(=O)(O)OP(=O)(O)OP(=O)(O)O)[C@@H](O)[C@H]1O
–	145 µM	130 µM	–	Nc1ncnc2c1nc(SCCCCO)n2[C@@H]1O[C@H](COP(=O)(O)OP(=O)(O)OP(=O)(O)O)[C@@H](O)[C@H]1O
–	320 µM	360 µM	5950 µM	CSc1nc2c(N)ncnc2n1[C@@H]1O[C@H](COP(=O)(O)OP(=O)(O)OP(=O)(O)O)[C@@H](O)[C@H]1O
–	250 µM	220 µM	–	Nc1ncnc2c1nc(SCCO)n2[C@@H]1O[C@H](COP(=O)(O)OP(=O)(O)OP(=O)(O)O)[C@@H](O)[C@H]1O
4700 µM	55 µM	65 µM	6150 µM	CCCSc1nc2c(N)ncnc2n1[C@@H]1O[C@H](COP(=O)(O)OP(=O)(O)OP(=O)(O)O)[C@@H](O)[C@H]1O
–	–	4750 µM	12900 µM	CC(=O)NCCCCCCNc1ncnc2c1ncn2[C@@H]1O[C@H](COP(=O)(O)OP(=O)(O)OP(=O)(O)O)[C@@H](O)[C@H]1O
–	320 µM	–	–	Nc1ncnc2c1nc(Sc1ccccc1)n2[C@@H]1O[C@H](COP(=O)(O)OP(=O)(O)OP(=O)(O)O)[C@@H](O)[C@H]1O
–	80 µM	60 µM	–	CCCCCSc1nc2c(N)ncnc2n1[C@@H]1O[C@H](COP(=O)(O)OP(=O)(O)OP(=O)(O)O)[C@@H](O)[C@H]1O
–	75 µM	60 µM	6200 µM	CCCCSc1nc2c(N)ncnc2n1[C@@H]1O[C@H](COP(=O)(O)OP(=O)(O)OP(=O)(O)O)[C@@H](O)[C@H]1O
4750 µM	–	–	–	O=C(CI)NCCCCCNc1ncnc2c1ncn2[C@@H]1O[C@H](COP(=O)(O)OP(=O)(O)OP(=O)(O)O)[C@@H](O)[C@H]1O
